Series [1] addresses T1, Inhibitor of nuclear factor kappa-B kinase subunit beta (Homo sapiens, UniProt O14920).
T1 sequence (O14920 whole entry): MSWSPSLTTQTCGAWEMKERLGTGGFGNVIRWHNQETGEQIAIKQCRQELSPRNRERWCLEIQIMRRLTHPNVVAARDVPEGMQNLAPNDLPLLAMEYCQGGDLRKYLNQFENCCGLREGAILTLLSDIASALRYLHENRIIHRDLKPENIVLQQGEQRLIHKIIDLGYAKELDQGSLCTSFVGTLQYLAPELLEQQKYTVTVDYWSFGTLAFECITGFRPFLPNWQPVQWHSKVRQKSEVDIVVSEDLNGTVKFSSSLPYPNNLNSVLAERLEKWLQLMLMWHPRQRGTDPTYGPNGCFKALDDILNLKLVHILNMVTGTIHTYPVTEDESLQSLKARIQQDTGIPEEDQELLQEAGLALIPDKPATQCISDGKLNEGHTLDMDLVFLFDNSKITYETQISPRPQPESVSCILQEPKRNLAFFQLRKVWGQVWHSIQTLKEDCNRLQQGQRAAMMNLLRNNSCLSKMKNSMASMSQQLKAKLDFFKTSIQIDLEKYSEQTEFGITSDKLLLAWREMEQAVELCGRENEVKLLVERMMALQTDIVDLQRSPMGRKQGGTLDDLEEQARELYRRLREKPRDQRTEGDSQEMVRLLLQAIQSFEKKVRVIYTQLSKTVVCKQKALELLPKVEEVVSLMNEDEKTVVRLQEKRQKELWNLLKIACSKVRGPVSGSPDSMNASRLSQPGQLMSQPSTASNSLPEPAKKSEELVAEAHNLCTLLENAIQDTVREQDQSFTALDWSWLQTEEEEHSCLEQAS
In words: Allosteric inhibition of IKKbeta (unknown origin) using 5FAM-GRHDSGLDSMK-NH2 as substrate pretreated for 10 mins followed measured after 2 hrs by TR-FRET assay. The method, boiled down:
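Enzyme: 0.5 µg/mL IKK2, in 10 mM Tris-HCl pH 7.2, 10 mM MgCl2, 0.05% NaN3, 1 mM DTT, 0.01% Tween-20. Compound at 10 µM pre-incubated 10 min, then 1 µM 5-FAM IκBα peptide and 3 µM ATP added. Reaction 2 h at room temperature. IMAP binding reagent/terbium detection mix added 15 h before reading. TR-FRET read with 340 nm excitation, emission 495/520 nm. Percent inhibition or IC50 derived.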
A general note: Time-resolved FRET reads energy transfer from a long-lived donor to a nearby acceptor.

Series [2] has as its system RAW264.7. Nature of the series: Cytotoxicity against mouse RAW264.7 cells assessed as reduction in cell viability incubated for 24 hrs in presence of LPS by MTT assay. The class given is cell-based. As to conditions: RAW264.7, 24 h. The method, boiled down:
(§1)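 MTT viability in RAW 264.7 cells seeded at 1×10^5 cells/mL and incubated overnight. Compounds added with or without LPS (1 µg/mL) for 24 h. MTT for 4 h at 37 °C, formazan dissolved in DMSO, absorbance read at 540 nm. IC80 is the concentration reducing viability to 80% with LPS.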

The test system of series [3] is RAW264.7. In words: Antiinflammatory activity against mouse RAW264.7 cells assessed as reduction in LPS-induced PGE2 production at 10 uM incubated for 1 hr followed by LPS stimulation and measured after 24 hrs by ELISA (reference value: 33.64 ng/ml). It counts as functional. The method in brief: (§2)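 RAW 264.7 cells (DMEM, 10% FBS, 37 °C, 5% CO2) plated at 2×10^5 cells/mL and left overnight. Compounds (0.1, 1, 10 µM) or NS-398 given for 1 h, then LPS 10 ng/mL for 24 h. Culture medium assayed by ELISA: competitive colorimetric for PGE2/TNF-α, mouse DuoSet for TNF-α/IL-6. IC50 is the concentration lowering the mediator to 50%.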

Series [4] concerns RAW264.7. Nature of the series: Antiinflammatory activity against mouse RAW264.7 cells assessed as reduction in LPS-induced PGE2 level incubated for 1 hr followed by LPS stimulation and measured after 24 hrs by ELISA. It counts as functional, cell-based. The method, boiled down: as §2
The nature of series [5]: Effect on NO production in non-stimulated mouse RAW264.7 cells at 10 uM after 24 hrs by Griess reagent based assay. The settings on record: raw264.7, 24 h. A general note: Griess reagent forms a coloured azo dye with nitrite.
Series [6] deals with RAW264.7. Nature of the series: Antiinflammatory activity against mouse RAW264.7 cells assessed as reduction in LPS-induced IL-6 level incubated for 1 hr followed by LPS stimulation and measured after 24 hrs by ELISA. The class given is functional, cell-based. The method in brief: as §2
On the technique in general: An ELISA detects its analyte on a solid surface through an enzyme-linked reagent.

Series [7] deals with RAW264.7. In words: Cytotoxicity against mouse RAW264.7 cells assessed as reduction in cell viability at 6 uM incubated for 24 hrs by MTT assay. It counts as cell-based. The settings on record: raw264.7, 24 h. The method in brief: as §1
The subject of series [8] is RAW264.7. Nature of the series: Antiinflammatory activity against mouse RAW264.7 cells assessed as reduction in LPS-induced NO level incubated for 1 hr followed by LPS stimulation and measured after 24 hrs by Griess reagent based assay. It counts as functional, cell-based. The method in brief: (§3)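 RAW 264.7 cells in 24-well plates received compounds (0.1, 1, 10 µM) or L-NIL 40 µM positive control, then LPS 1 µg/mL for 24 h. Nitrite in the medium measured by Griess reaction as an NO surrogate. Values referenced to levels before and after LPS stimulation.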

Series [9] relates to RAW264.7. Nature of the series: Antiinflammatory activity against mouse RAW264.7 cells assessed as reduction in LPS-induced TNF-alpha level at 10 uM incubated for 1 hr followed by LPS stimulation and measured after 24 hrs by ELISA relative to control. It counts as functional. As to conditions: time 25 hrs. The method, boiled down:
as §2

The subject of series [10] is RAW264.7. In words: Antiinflammatory activity against mouse RAW264.7 cells assessed as reduction in LPS-induced PGE2 production at 0.1 to 1 uM incubated for 1 hr followed by LPS stimulation and measured after 24 hrs by ELISA. As to conditions: dose 0.1-1 µM, time 25.0 hrs. The class given is functional, cell-based. The method in brief:
as §2

In series [11] the test system is RAW264.7. In words: Antiinflammatory activity against mouse RAW264.7 cells assessed as reduction in LPS-induced TNF-alpha level incubated for 1 hr followed by LPS stimulation and measured after 24 hrs by ELISA. The class given is functional, cell-based. The method in brief: as §2
Series [12] is described as follows: Cytotoxicity against non-stimulated mouse RAW264.7 cells upto 10 uM after 24 hrs by MTT assay. The settings on record: raw264.7, 24 h.
Series [13] has as its system RAW264.7. Nature of the series: Antiinflammatory activity against mouse RAW264.7 cells assessed as reduction in LPS-induced NO level at 40 uM incubated for 1 hr followed by LPS stimulation and measured after 24 hrs by Griess reagent based assay. The class given is functional, cell-based. The method, boiled down:
as §3

The test system of series [14] is RAW264.7. Nature of the series: Antiinflammatory activity against mouse RAW264.7 cells assessed as reduction in LPS-induced TNF-alpha level at 0.1 to 1 uM incubated for 1 hr followed by LPS stimulation and measured after 24 hrs by ELISA. The class given is functional, cell-based. The settings on record: dose 0.1-1 µM, time 25.0 hrs. The method, boiled down: as §2

Series [15] has as its system RAW264.7. In words: Antiinflammatory activity against mouse RAW264.7 cells assessed as reduction in LPS-induced PGE2 production at […] incubated for 1 hr followed by LPS stimulation and measured after 24 hrs by ELISA (reference value: 33.64 ng/ml). It counts as functional. The settings on record: time 25 hrs.

pIC50: −log10 of the molar value. The source made the active and inactive calls. The calls are words filed in the database; no cut-off is given here.

The pIC50 is the IC50 on a negative log10 scale, so that one unit is a factor of ten. `CN1CCN(CCCCCOc2cccc(N3C(=O)S/C(=C\c4ccc(Oc5ccc(C#N)cc5)cc4)C3=O)c2)CC1`: in [1], the pIC50 was 6.08.
Broadly, the IC80 is the point of the concentration-response curve where the effect stands at 80%. One may read the inhibition as the change of the read-out against control, counted positive when it falls. Turning to `CN1CCN(CCCCCOc2cccc(N3C(=O)S/C(=C\c4ccc(Oc5ccc(Cl)cc5)cc4)C3=O)c2)CC1`, the pIC50 is 5.58 in [1]; 5.07 with RAW264.7 [4]; under 5.00 with RAW264.7 [6]; under 5.00 in the series with RAW264.7 [8]; under 5.00 in the series on RAW264.7 [11]. For the same molecule, the concentration for an effect of 80% (IC80) in the series with RAW264.7 [2] was over 10000 nM. In addition, the Activity is 13.87 ng/mL in the series with RAW264.7 [3] (time 25 hrs), “Non-Toxic” in series [5], “Non-Toxic” in the series on RAW264.7 [7] and “Non-Toxic” in series [12]. Also, in the series on RAW264.7 [9], the inhibition at 10 µM was 44%. Besides, the outcome with RAW264.7 [10] was inactive.
`COc1ccc(Oc2ccc(/C=C3\SC(=O)N(c4cccc(OCCCCCN5CCN(C)CC5)c4)C3=O)cc2)cc1`: the pIC50 in [1] was 5.61.
In the case of `CC(=N)NCCCC[C@H](N)C(=O)O`, the outcome with RAW264.7 [13] was Active.
For `CN1CCN(CCCCCOc2ccc(N3C(=O)S/C(=C\c4ccc(Oc5ccc(F)cc5)cc4)C3=O)cc2)CC1`, the pIC50 in series [1] was 6.22.
Turning to `CN1CCN(CCCCCOc2ccc(N3C(=O)S/C(=C\c4ccc(Oc5ccc(Cl)cc5)cc4)C3=O)cc2)CC1`, the negative logarithm of the IC50 (pIC50) in series [1] is 6.15.
Still for that read-out and setting: next, `CN1CCN(CCCCCOc2cccc(N3C(=O)S/C(=C\c4ccc(Oc5ccc(N)cc5)cc4)C3=O)c2)CC1`: 5.09; `Cc1ccc(Oc2ccc(/C=C3\SC(=O)N(c4cccc(OCCCCCN5CCN(C)CC5)c4)C3=O)cc2)cc1`: 5.56.
Take `CN1CCN(CCCCCOc2cccc(N3C(=O)S/C(=C\c4ccc(Oc5ccc(Br)cc5)cc4)C3=O)c2)CC1`: the pIC50 in [1] was 5.57.
For the molecule `CN1CCN(CCCCCOc2cccc(N3C(=O)S/C(=C\c4ccc(Oc5ccc(F)cc5)cc4)C3=O)c2)CC1`, the negative-log IC50 (pIC50) is 5.22 in [1]; under 5.00 with RAW264.7 [4]; under 5.00 in the series on RAW264.7 [6]; under 5.00 in the series with RAW264.7 [8]; 5.10 in the series with RAW264.7 [11]. In addition, the concentration for an effect of 80% (IC80) in the series with RAW264.7 [2] is 4430 nM. For the same molecule, the inhibition result with RAW264.7 [14] was “inactive”. Also, the result with RAW264.7 [3] (time 25.0 hrs) and in the series with RAW264.7 [10] was inactive. Besides, the Activity entry (in series [5]; with RAW264.7 [7]; in [12]) was “Non-Toxic” throughout. In the series on RAW264.7 [9], the inhibition at 10 µM was 71%.
`CC(=O)Nc1ccc(Oc2ccc(/C=C3\SC(=O)N(c4ccc(OCCCCCN5CCN(C)CC5)cc4)C3=O)cc2)cc1`: the negative-log IC50 (pIC50) in series [1] was 5.77.
Still for that read-out and setting: next, `CN1CCN(CCCOc2ccc(N3C(=O)S/C(=C\c4ccc(Oc5ccc(F)cc5)cc4)C3=O)cc2)CC1`: 6.17; `CN1CCN(CCCCCOc2ccc(N3C(=O)S/C(=C\c4ccc(Oc5ccc(Br)cc5)cc4)C3=O)cc2)CC1`: 6.37.
The same measure, in the same setting: next, `COc1ccc(Oc2ccc(/C=C3\SC(=O)N(c4ccc(OCCCCCN5CCN(C)CC5)cc4)C3=O)cc2)cc1`: 6.15.
Same read-out and setting: next, `CN1CCN(CCCCCOc2ccc(N3C(=O)S/C(=C\c4ccc(Oc5ccc(N)cc5)cc4)C3=O)cc2)CC1`: 5.58.
In the case of `Cc1ccc(Oc2ccc(/C=C3\SC(=O)N(c4ccc(OCCCCCN5CCN(C)CC5)cc4)C3=O)cc2)cc1`, in [1], the pIC50 is 6.06.
Turning to `CS(=O)(=O)Nc1ccc([N+](=O)[O-])cc1OC1CCCCC1` [NS-398], in the series with RAW264.7 [15], the Activity was 12.02 ng/mL.

Source of the values: ChEMBL document CHEMBL4680142, “Thiazolidine-2,4-dione-based irreversible allosteric IKK-β kinase inhibitors: Optimization into in vivo active anti-inflammatory agents” (Eur J Med Chem, 2020).
